EP2 mod – EP2 receptor (human) modulation. EP2-expressing cells, cAMP HTRF FRET, PGE2 co-stimulation. induction, % at 25 µM. 0.83% of 260,000 active;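 active = compounds whose cAMP rise, as percent of the full-agonist control response, exceeds 60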;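 also: rat C6 glioma line stably carrying human EP2 under a CMV promoter; the protocol text gives 20 µM as final concentration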
NPY2 pot ag – potentiates or activates human NPY-Y2 receptor. P49146. cells expressing NPY-Y2, potentiator/agonist read-out. activation, % at 3.6 µM. 0.45% of 220,000 active; in the data active = activation above about 27%;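 also: cells stimulated with NPY near EC25 plus isoproterenol at EC100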
EP2 antag – blocks the human prostaglandin E2 receptor EP2; P43116; inhibition, % at 25 µM; AID 1422; C6 glioma cells expressing human EP2, cAMP TR-FRET; cells stimulated with saturating PGE2; 0.52% of 260,000 active;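 active = percent inhibition above 40 after rounding to a whole number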;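 also: rat C6 glioma host cells with rolipram phosphodiesterase inhibitor present; the protocol text gives 20 µM as final concentration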
NPY1 pot ag – human NPY-Y1 potentiation or agonism, primary screen; P25929; NPY-Y1 expressing cells, potentiator/agonist activation; activation, % at 3.6 µM; 0.37% of 220,000 active; in the data active = activation above about 33%, passing the limit was not always enough;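 also: cells stimulated with NPY at EC10 then isoproterenol at EC100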
Target sequence (P25929 whole entry, looked up): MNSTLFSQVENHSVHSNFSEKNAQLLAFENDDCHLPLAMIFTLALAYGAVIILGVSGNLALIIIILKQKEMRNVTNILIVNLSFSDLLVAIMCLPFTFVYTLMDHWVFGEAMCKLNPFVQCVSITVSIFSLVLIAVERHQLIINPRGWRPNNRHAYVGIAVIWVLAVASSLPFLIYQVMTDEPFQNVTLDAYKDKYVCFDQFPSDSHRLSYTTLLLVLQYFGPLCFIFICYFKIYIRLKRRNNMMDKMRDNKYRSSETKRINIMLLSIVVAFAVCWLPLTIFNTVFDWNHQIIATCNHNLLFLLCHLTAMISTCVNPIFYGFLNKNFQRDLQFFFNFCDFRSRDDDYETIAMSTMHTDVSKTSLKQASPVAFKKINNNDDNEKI
NPY Y1 blocker – NPY-Y1 (human) receptor antagonism; inhibition, % at 3.6 µM; HEK293-CNG Y1 cells, membrane potential fluorescence; NPY at EC95, then isoproterenol; AID 1040; 1% of 200,000 active;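 active = inhibition above the campaign mean inhibition of all tested compounds plus 3 SD, cut at about 20% in these data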
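Benchmarks – high control isoproterenol alone, low control NPY with isoproterenol · Material – HEK293 Y1/CNG channel cell line · Times – dye 3 h, compound 60 min room temperature, stimulation 45 min · Probe or stimulus – NPY (25 nM), isoproterenol (1 µM), Ro 20-1724 (25 µM) · Evaluation – % inhibition of NPY effect · Signal – fluorescence, membrane potential probe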
NPY-Y2 antag – blocks the human neuropeptide Y Y2 receptor. 0.99% of 140,000 active. NPY-Y2 expressing cells, antagonist mode. AID 793. inhibition, % at 2.7 µM. P49146; in the data active = inhibition above about 17%
Hits are given with their value. Compounds with a hit are over-represented: about 2.8% of the library has one in this group of screens.

`O=C(Nc1ccc(N2CCCCC2)cc1)c1ccc(F)cc1` gave EP2 mod inactive, NPY2 pot ag inactive, EP2 antag inactive, NPY1 pot ag inactive, NPY Y1 blocker inactive and NPY-Y2 antag inactive.
`COCc1cc(C)nc2sc(C(=O)NN)c(-n3cccc3)c12` gave EP2 mod inactive, NPY2 pot ag inactive, EP2 antag inactive, NPY1 pot ag inactive and NPY Y1 blocker inactive.
Cn1c(=O)n(Cc2ccccc2Cl)c2ccccc21 was read as EP2 mod 61, NPY2 pot ag inactive, EP2 antag inactive, NPY1 pot ag inactive and NPY Y1 blocker inactive.
Screening O=C(Nc1ccc(-c2cn3ccccc3n2)cc1)c1cc(Br)ccc1O returned EP2 mod inactive and EP2 antag 45.
`CC1=CC(C)(C)N(C(=O)CSc2nnc(N)s2)c2cc(C)c(C)cc21` gave EP2 mod 62, NPY2 pot ag inactive, EP2 antag inactive, NPY1 pot ag inactive, NPY Y1 blocker inactive and NPY-Y2 antag inactive.
CC(C)C(=O)NCCc1nc(-c2ccccc2Cl)no1 was read as EP2 antag inactive.
`CC(C)(C)NCC(O)COc1ccc(Br)cc1` (configuration not stated) gave EP2 mod inactive, NPY2 pot ag 97, EP2 antag inactive, NPY1 pot ag 108 and NPY Y1 blocker inactive.
CCSc1nc(C)nc2sc(C)c(C)c12 was read as EP2 mod 69, NPY2 pot ag inactive, EP2 antag inactive and NPY1 pot ag inactive.
Screening Cc1sc(NC(=O)c2ccccc2)c(C(=O)c2ccccc2)c1C returned EP2 mod 65, NPY2 pot ag inactive, EP2 antag inactive, NPY1 pot ag inactive, NPY Y1 blocker inactive and NPY-Y2 antag inactive.
COc1ccc(C2=NN(CC(=O)N3CCOCC3)C(=O)c3cc4ccccc4n3C2)cc1 was read as EP2 mod inactive.
Screening CC(C)C(=O)c1cc2c(cc1NC(=O)c1cccs1)OCCO2 returned EP2 mod 65, NPY2 pot ag inactive, EP2 antag inactive, NPY1 pot ag inactive, NPY Y1 blocker inactive and NPY-Y2 antag inactive.
`CC(C)(C)NCC(O)COc1cccc2c1C[C@H](O)[C@H](O)C2` (some centres not stated) gave EP2 mod inactive, NPY2 pot ag 102, EP2 antag inactive, NPY1 pot ag 118, NPY Y1 blocker inactive and NPY-Y2 antag inactive.
CC(c1ccc(F)cc1)n1cc(C(=O)NCCCn2ccnc2)nn1 (configuration not stated) was read as EP2 mod inactive.
CCP(=O)(c1cccc([N+](=O)[O-])c1)c1cccc([N+](=O)[O-])c1 was read as EP2 mod inactive, NPY2 pot ag inactive, EP2 antag inactive and NPY1 pot ag inactive.
`O=C(O)COc1ccc2c(-c3ccccc3)cc(=O)oc2c1` gave NPY2 pot ag inactive, EP2 antag inactive, NPY1 pot ag inactive, NPY Y1 blocker 20 and NPY-Y2 antag inactive.
For COc1ccc(S(=O)(=O)Nc2ccc(-c3nc4c(C)cccc4[nH]3)cc2)cc1NC(C)=O the results were EP2 mod inactive and EP2 antag inactive.
Screening O=c1[nH]c2ccc(S(=O)(=O)NCc3ccccc3CN3CCCC3)cc2[nH]1 returned EP2 mod inactive and EP2 antag inactive.
`CCOC(=O)CSc1nnc2c(C)cc3cc(OC)c(OC)cc3n12` gave EP2 mod inactive and EP2 antag inactive.
For O=[N+]([O-])c1cc(Cc2cc([N+](=O)[O-])c3cccnc3c2O)c(O)c2ncccc12 the results were EP2 mod inactive and EP2 antag 75.4.
O=C(NC(=S)NCc1ccccc1)c1ccccc1 was read as EP2 mod inactive, NPY2 pot ag inactive, EP2 antag inactive, NPY1 pot ag inactive and NPY Y1 blocker inactive.
Screening CC1CC(C)(C)N2C(=O)C3(Nc4ccccc4S3)c3cccc1c32 (configuration not stated) returned EP2 mod inactive, NPY2 pot ag inactive, EP2 antag inactive, NPY1 pot ag inactive, NPY Y1 blocker inactive and NPY-Y2 antag inactive.
Screening CC(=O)ON1C(C)(C)Cc2noc(N)c2C1(C)C returned EP2 mod inactive, NPY2 pot ag 55.0, EP2 antag inactive, NPY1 pot ag 56.2, NPY Y1 blocker inactive and NPY-Y2 antag inactive.
Screening COc1ccc(CCNS(=O)(=O)c2ccc(N3CCCC3=O)cc2)cc1 returned EP2 mod inactive, NPY2 pot ag inactive, EP2 antag inactive, NPY1 pot ag inactive, NPY Y1 blocker inactive and NPY-Y2 antag inactive.
COc1ccc(OC2C(=O)N(Cc3ccc(F)cc3)C2c2cc(OC)c(OC)c(OC)c2)cc1 (configuration not stated) was read as EP2 mod inactive, NPY2 pot ag inactive, EP2 antag inactive, NPY1 pot ag inactive, NPY Y1 blocker inactive and NPY-Y2 antag inactive.
For CC(C)(C)N(Cc1ccccc1)C(=O)c1ccc(Cl)cc1[N+](=O)[O-] the results were EP2 mod 62.7, NPY2 pot ag inactive, EP2 antag inactive, NPY1 pot ag inactive and NPY Y1 blocker inactive.
CCC(C)(C(=O)NC1CCCCC1)N(Cc1cccs1)C(=O)Cc1cccs1 (configuration not stated) was read as EP2 mod inactive, NPY2 pot ag inactive, EP2 antag inactive, NPY1 pot ag inactive, NPY Y1 blocker 59 and NPY-Y2 antag 39.
For CCC(C)(C(=O)NC1CCCC1)N(Cc1cccs1)C(=O)c1ccc2c(c1)OCO2 (configuration not stated) the results were EP2 mod inactive, NPY2 pot ag inactive, EP2 antag inactive, NPY1 pot ag inactive, NPY Y1 blocker 27 and NPY-Y2 antag 18.
For Cc1ccccc1CNC1CCCCC1 the results were EP2 mod inactive, NPY2 pot ag inactive, EP2 antag inactive, NPY1 pot ag inactive, NPY Y1 blocker inactive and NPY-Y2 antag inactive.
For COc1ccc(-n2c(C)nnc2SCC(=O)Nc2ccc(Cl)cc2)cc1 the results were EP2 mod inactive and EP2 antag inactive.
COC(=O)c1scc(C)c1NC(=O)Nc1ccccc1 was read as EP2 mod inactive, NPY2 pot ag inactive, EP2 antag inactive, NPY1 pot ag inactive, NPY Y1 blocker inactive and NPY-Y2 antag inactive.
Cn1cc(C(O)CN2CCN(c3ccc(F)cc3F)CC2)c2ccccc21 (configuration not stated) was read as EP2 mod inactive and EP2 antag inactive.
`CCCCC(c1nnnn1C1CCCC1)N1CCN(C2CCCCC2)CC1` (configuration not stated) gave EP2 mod inactive, NPY2 pot ag inactive, EP2 antag inactive, NPY1 pot ag inactive, NPY Y1 blocker 37 and NPY-Y2 antag 26.
CCOC(=O)NC1CC2(CCCCC2)Oc2ccccc21 (configuration not stated) was read as EP2 mod inactive.
